Assay results from article PMC6044410 (Structure (London, England : 1993), 2017).
Values joined by “and” are separate entries in the source; they are usually repeats but may differ in a detail not shown here. Equal entries are not always repeated. Where two headings read alike, the source gives them in different places. Blank lines part the entries; values can stand above or below the molecule they belong to. Square brackets hold non-standard residues; d marks the D form. Peptide text beside a SMILES is read from it. * marks the point of attachment. FITC = O=C1OC2(c3ccc(O)cc3Oc3cc(O)ccc32)c2ccc(NC(=S)*)cc21; pT = C[C@@H](OP(=O)(O)O)[C@H](N)C(=O)O; pS = N[C@@H](COP(=O)(O)O)C(=O)O

Experiments:
[1] = target: human TopBP1 BRCT5, 641-746 (UniProt Q92547); test: fluorescence polarization titration; conditions: reference: pSer304 peptide mock-treated without λ phosphatase; sites S304
GST-hTopBP1 BRCT5 WT = GST-hTopBP1 BRCT5 WT (Homo sapiens, UniProt Q92547); test: Fluorescence polarization binding, GST-hBRCT5 WT
Sequence of GST-hTopBP1 BRCT5 WT (Q92547 641-746): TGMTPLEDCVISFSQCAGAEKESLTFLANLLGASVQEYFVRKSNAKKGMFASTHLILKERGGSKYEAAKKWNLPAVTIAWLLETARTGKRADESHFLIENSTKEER

[2] = target: TopBP1 BRCT4/5, untagged and GST-tagged forms (Homo sapiens, UniProt Q92547); test: Fluorescence polarization binding, untagged and GST-tagged TopBP1 forms compared
Sequence of TopBP1 BRCT4/5, untagged and GST-tagged forms (Q92547 549-746): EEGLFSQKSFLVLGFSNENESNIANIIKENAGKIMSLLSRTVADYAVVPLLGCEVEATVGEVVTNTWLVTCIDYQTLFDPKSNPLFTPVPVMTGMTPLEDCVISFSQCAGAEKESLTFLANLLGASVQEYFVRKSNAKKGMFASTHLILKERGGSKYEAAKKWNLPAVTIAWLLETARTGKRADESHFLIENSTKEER
In short: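 Untagged BRCT4/5 was prepared by overnight PreScission cleavage of the GST fusion at 4 °C, then anion exchange at pH 7.0, glutathione-bead removal of GST, and gel filtration. Read-out was ex 485/em 538 nm; KD was curve-fitted and averaged over ≥3 measurements.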

GST-hBRCT5 M689A = GST-hBRCT5 M689A (Homo sapiens, UniProt Q92547, M689A); test: Fluorescence polarization binding, GST-hBRCT5 M689A
Sequence of GST-hBRCT5 M689A (Q92547 641-746 M689A): as the sequence (Q92547 641-746) above, with M49A counted along it

[3] = target: GST-human TopBP1 BRCT5 Y678A (human, UniProt Q92547 641-746, Y678A); test: fluorescence polarisation
Sequence of GST-human TopBP1 BRCT5 Y678A (Q92547 641-746 Y678A): as the sequence (Q92547 641-746) above, with Y38A counted along it

[4] = target: GST-human TopBP1 BRCT5 M689A (human, UniProt Q92547 641-746, M689A); test: fluorescence polarisation
Sequence of GST-human TopBP1 BRCT5 M689A (Q92547 641-746 M689A): as the sequence (Q92547 641-746) above, with M49A counted along it

[5] = target: GST-human TopBP1 BRCT5 R681E/K682E (human, UniProt Q92547 641-746, R681E | K682E); test: fluorescence polarisation
Sequence of GST-human TopBP1 BRCT5 R681E/K682E (Q92547 641-746 R681E/K682E): as the sequence (Q92547 641-746) above, with R41E, K42E counted along it

[6] = target: GST-human TopBP1 BRCT5 K704A (human, UniProt Q92547 641-746, K704A); test: fluorescence polarisation
Sequence of GST-human TopBP1 BRCT5 K704A (Q92547 641-746 K704A): as the sequence (Q92547 641-746) above, with K64A counted along it

[7] = target: GST-human TopBP1 BRCT5 A707D (human, UniProt Q92547 641-746, A707D); test: fluorescence polarisation
Sequence of GST-human TopBP1 BRCT5 A707D (Q92547 641-746 A707D): as the sequence (Q92547 641-746) above, with A67D counted along it

[8] = target: GST-human TopBP1 BRCT5 K686E/K687E (human, UniProt Q92547 641-746, K686E | K687E); test: fluorescence polarisation
Sequence of GST-human TopBP1 BRCT5 K686E/K687E (Q92547 641-746 K686E/K687E): as the sequence (Q92547 641-746) above, with K46E, K47E counted along it

[9] = target: GST-human TopBP1 BRCT5 A707K (human, UniProt Q92547 641-746, A707K); test: fluorescence polarisation
Sequence of GST-human TopBP1 BRCT5 A707K (Q92547 641-746 A707K): as the sequence (Q92547 641-746) above, with A67K counted along it

[10] = target: human TopBP1 BRCT4/5 (549-746), untagged (human, UniProt Q92547 549-746); test: fluorescence polarisation
Sequence of human TopBP1 BRCT4/5 (549-746), untagged (Q92547 549-746): as the sequence (Q92547 549-746) above

[11] = target: T1, GST-human TopBP1 BRCT5 (641-746), wild type (human, UniProt Q92547 641-746); test: fluorescence polarisation
T1 sequence (Q92547 641-746): as the sequence (Q92547 641-746) above

[12] = target: T2, mouse TopBP1 BRCT4/5 (553-749), untagged (mouse, UniProt Q6ZQF0 553-749); test: fluorescence polarisation
T2 sequence (looked up): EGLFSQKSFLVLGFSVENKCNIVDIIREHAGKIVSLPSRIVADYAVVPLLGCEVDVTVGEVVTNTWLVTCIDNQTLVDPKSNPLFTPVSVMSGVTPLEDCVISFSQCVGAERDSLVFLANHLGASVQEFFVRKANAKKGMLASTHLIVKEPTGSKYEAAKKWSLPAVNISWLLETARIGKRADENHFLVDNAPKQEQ

[13] = target: GST-human TopBP1 BRCT4/5 (549-746) (human, UniProt Q92547 549-746); test: fluorescence polarisation
Sequence of GST-human TopBP1 BRCT4/5 (549-746) (Q92547 549-746): as the sequence (Q92547 549-746) above

[14] = target: GST-human TopBP1 BRCT5 S654A (human, UniProt Q92547 641-746, S654A); test: fluorescence polarisation
Sequence of GST-human TopBP1 BRCT5 S654A (Q92547 641-746 S654A): as the sequence (Q92547 641-746) above, with S14A counted along it

[15] = target: T1, GST-human TopBP1 BRCT5 (641-746), wild …; test: fluorescence polarisation; remark: listed apart in the source
[16] = target: T1, GST-human TopBP1 BRCT5 (641-746), wild …; test: fluorescence polarisation; remark: listed apart in the source

Molecule: BLM (Bloom syndrome, RecQ-like helicase) 297-309 (from UniProt P54132) λ phosphatase-treated pSer304 peptide
KD [1]: weaker; reference 2.6 ± 0.4

Molecule: CC[C@H](C)[C@H](NC(=O)[C@H](Cc1ccccc1)NC(=O)CNC(=S)Nc1ccc2c(c1)C(=O)OC21c2ccc(O)cc2Oc2cc(O)ccc21)C(=O)N[C@@H](CC(=O)O)C(=O)N[C@@H](COP(=O)(O)O)C(=O)N[C@@H](CC(=O)O)C(=O)N[C@H](C(=O)N[C@@H](CC(=O)O)C(=O)N[C@H](C(=O)N[C@@H](CCC(=O)O)C(=O)N[C@@H](CCC(=O)O)C(=O)N[C@@H](CCC(=O)O)C(N)=O)C(C)C)[C@@H](C)OP(=O)(O)O [MDC1, reference compound] ({FITC}-GFID[pS]D[pT]DVEEE-NH2)
Kd (GST-hBRCT5 M689A): 15 ± 1 µM
Kd (GST-hTopBP1 BRCT5 WT): 15 ± 1 µM

B1: FITC-labelled BLM pSer304 peptide (FITC-DTDFVPPpSPEEII-NH2) (peptide)
peptide: {FITC}-DTDFVPP[pS]PEEII-NH2
Kd [3]: 18 ± 2 µM
Kd [4]: 53 ± 4 µM
Kd [5]: 45 ± 2 µM
Kd [6]: 42 ± 3 µM
Kd [7]: 320 ± 40 µM
Kd [8]: 36 ± 3 µM
Kd [9]: 70 ± 20 µM
Kd [10]: 3.2 ± 0.8 µM
Kd [11]: 3.9 ± 0.3 µM
Kd [12]: 6 ± 2 µM
Kd [13]: 6 ± 1 µM
Kd [14]: 33 ± 3 µM
Kd [15]: 2.6 µM and 3.7 µM

The remaining lines, values ahead:

Kd (GST-hTopBP1 BRCT5 WT): ≥ 300 µM
Molecule: CC(C)C[C@H](NC(=O)[C@H](CC(=O)O)NC(=O)[C@H](CCCCN)NC(=O)[C@H](COP(=O)(O)O)NC(=O)[C@@H](NC(=O)[C@H](CO)NC(=O)[C@H](CC(C)C)NC(=O)[C@@H](NC(=O)[C@H](CC(=O)O)NC(=O)[C@H](CCC(=O)O)NC(=O)[C@H](CCCCN)NC(=S)Nc1ccc2c(c1)C(=O)OC21c2ccc(O)cc2Oc2cc(O)ccc21)C(C)C)[C@@H](C)O)C(N)=O [pSer338] ({FITC}-KEDVLST[pS]KDL-NH2)

Kd (GST-hTopBP1 BRCT5 WT; KD, FP, BLM pSer304 peptide treated with λ phosphatase, 1 hour at 30 °C): ≥ 60 µM
Molecule: CC[C@H](C)[C@H](NC(=O)[C@@H](NC(=O)[C@H](CCC(=O)O)NC(=O)[C@H](CCC(=O)O)NC(=O)[C@@H]1CCCN1C(=O)[C@H](CO)NC(=O)[C@@H]1CCCN1C(=O)[C@@H]1CCCN1C(=O)[C@@H](NC(=O)[C@H](Cc1ccccc1)NC(=O)[C@H](CC(=O)O)NC(=O)[C@@H](NC(=O)[C@H](CC(=O)O)NC(=S)Nc1ccc2c(c1)C(=O)OC21c2ccc(O)cc2Oc2cc(O)ccc21)[C@@H](C)O)C(C)C)[C@@H](C)CC)C(N)=O [Ser304] ({FITC}-DTDFVPPSPEEII-NH2)

Kd [2]: 3 to 6 µM
Molecule: CC[C@H](C)[C@H](NC(=O)[C@@H](NC(=O)[C@H](CCC(=O)O)NC(=O)[C@H](CCC(=O)O)NC(=O)[C@@H]1CCCN1C(=O)[C@H](COP(=O)(O)O)NC(=O)[C@@H]1CCCN1C(=O)[C@@H]1CCCN1C(=O)[C@@H](NC(=O)[C@H](Cc1ccccc1)NC(=O)[C@H](CC(=O)O)NC(=O)[C@@H](NC(=O)[C@H](CC(=O)O)NC(=S)Nc1ccc2c(c1)C(=O)OC21c2ccc(O)cc2Oc2cc(O)ccc21)[C@@H](C)O)C(C)C)[C@@H](C)CC)C(N)=O [pSer304] ({FITC}-DTDFVPP[pS]PEEII-NH2)

Kd [16]: 60 ± 10 µM
B2: Unphosphorylated Ser304 BLM peptide (FITC-DTDFVPPSPEEII-NH2) (peptide)
peptide: {FITC}-DTDFVPPSPEEII-NH2

Kd [11]: 285 ± 10 µM
B3: FITC-labelled BLM pSer338 peptide (FITC-KEDVLSTpSKDL-NH2) (peptide)
peptide: {FITC}-KEDVLST[pS]KDL-NH2
